Source: ChEMBL document CHEMBL1154945, “Decahydroisoquinoline derivatives as novel non-peptidic, potent and subtype-selective somatostatin sst(3) receptor antagonists” (Bioorg Med Chem Lett, 2010)

Legend:
[1] = species on record: Homo sapiens; assay: Selectivity for human SST3 over human SST1
[2] = biological target: T1, Somatostatin receptor type 3 (Homo sapiens, UniProt P32745); assay: Binding affinity to human SST3 receptor
[3] = biological target: Somatostatin receptor type 1 (Homo sapiens, UniProt P30872); assay: Binding affinity to human SST1 receptor
Chain of Somatostatin receptor type 1 (Homo sapiens, UniProt P30872) (P30872 whole entry): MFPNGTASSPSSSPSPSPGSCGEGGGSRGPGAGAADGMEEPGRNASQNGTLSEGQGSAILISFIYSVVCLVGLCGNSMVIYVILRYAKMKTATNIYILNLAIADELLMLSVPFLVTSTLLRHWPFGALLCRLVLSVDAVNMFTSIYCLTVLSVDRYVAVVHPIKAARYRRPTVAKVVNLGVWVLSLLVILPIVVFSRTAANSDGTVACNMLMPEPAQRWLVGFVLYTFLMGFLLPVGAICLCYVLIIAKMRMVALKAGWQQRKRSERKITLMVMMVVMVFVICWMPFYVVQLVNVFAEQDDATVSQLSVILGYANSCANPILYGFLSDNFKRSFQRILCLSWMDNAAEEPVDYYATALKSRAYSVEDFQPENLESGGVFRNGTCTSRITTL

[4] = biological target: Somatostatin receptor type 2 (Homo sapiens, UniProt P30874); assay: Binding affinity to human SST2 receptor
Chain of Somatostatin receptor type 2 (Homo sapiens, UniProt P30874) (P30874 whole entry): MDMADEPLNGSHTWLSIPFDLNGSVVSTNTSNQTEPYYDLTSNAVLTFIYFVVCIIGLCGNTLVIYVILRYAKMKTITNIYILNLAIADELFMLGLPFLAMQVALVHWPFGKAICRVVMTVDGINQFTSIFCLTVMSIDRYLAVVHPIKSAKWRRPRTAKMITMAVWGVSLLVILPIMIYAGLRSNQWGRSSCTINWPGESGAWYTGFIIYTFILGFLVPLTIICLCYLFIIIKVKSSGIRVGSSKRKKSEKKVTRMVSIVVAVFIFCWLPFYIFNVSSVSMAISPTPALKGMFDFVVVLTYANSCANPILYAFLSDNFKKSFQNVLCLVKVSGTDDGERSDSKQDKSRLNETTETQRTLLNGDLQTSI

[5] = biological target: Somatostatin receptor type 5 (Homo sapiens, UniProt P35346); assay: Binding affinity to human SST5 receptor
Chain of Somatostatin receptor type 5 (P35346 whole entry): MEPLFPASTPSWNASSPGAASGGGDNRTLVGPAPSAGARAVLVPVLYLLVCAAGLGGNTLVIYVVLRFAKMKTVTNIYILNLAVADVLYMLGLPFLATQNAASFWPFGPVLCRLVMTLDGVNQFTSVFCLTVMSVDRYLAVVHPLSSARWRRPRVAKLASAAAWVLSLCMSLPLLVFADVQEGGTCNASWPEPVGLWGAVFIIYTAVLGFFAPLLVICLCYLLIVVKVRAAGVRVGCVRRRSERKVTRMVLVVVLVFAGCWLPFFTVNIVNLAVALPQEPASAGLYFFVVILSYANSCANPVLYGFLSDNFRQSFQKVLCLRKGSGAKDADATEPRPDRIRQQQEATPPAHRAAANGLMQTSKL

[6] = biological target: Somatostatin receptor type 1 (Rattus norvegicus, UniProt P28646); assay: Displacement of [125I]SRIF-14 from rat cortex membrane SST1 receptor
Chain of Somatostatin receptor type 1 (Rattus norvegicus, UniProt P28646) (P28646 whole entry): as the sequence (P30872 whole entry) above, with S8P, S11T, P16S, S20G, G25V, G26C, A32S, A45S, T385A, T389S counted along it

[7] = species on record: Homo sapiens; assay: Selectivity for human SST3 over human SST5
[8] = species on record: Homo sapiens; assay: Selectivity for human SST3 over human SST2
[9] = species on record: Homo sapiens; assay: Selectivity for human SST3 over human SST4
[10] = biological target: Somatostatin receptor type 4 (Homo sapiens, UniProt P31391); assay: Binding affinity to human SST4 receptor
Chain of Somatostatin receptor type 4 (P31391 whole entry): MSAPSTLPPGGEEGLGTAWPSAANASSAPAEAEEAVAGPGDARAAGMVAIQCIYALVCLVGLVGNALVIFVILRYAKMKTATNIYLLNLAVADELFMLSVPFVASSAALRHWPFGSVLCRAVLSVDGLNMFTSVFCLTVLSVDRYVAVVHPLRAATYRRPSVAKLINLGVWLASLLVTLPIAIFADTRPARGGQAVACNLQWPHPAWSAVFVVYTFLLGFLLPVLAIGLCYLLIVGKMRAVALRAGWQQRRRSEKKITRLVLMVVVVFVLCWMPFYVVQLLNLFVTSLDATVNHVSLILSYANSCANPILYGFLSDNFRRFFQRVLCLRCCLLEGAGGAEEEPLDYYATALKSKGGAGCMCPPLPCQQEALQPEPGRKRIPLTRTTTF

[11] = biological target: Somatostatin receptor type 2 (Rattus norvegicus, UniProt P30680); assay: Displacement of [125I]SRIF-14 from rat cortex membrane SST2 receptor
Chain of Somatostatin receptor type 2 (Rattus norvegicus, UniProt P30680) (P30680 whole entry): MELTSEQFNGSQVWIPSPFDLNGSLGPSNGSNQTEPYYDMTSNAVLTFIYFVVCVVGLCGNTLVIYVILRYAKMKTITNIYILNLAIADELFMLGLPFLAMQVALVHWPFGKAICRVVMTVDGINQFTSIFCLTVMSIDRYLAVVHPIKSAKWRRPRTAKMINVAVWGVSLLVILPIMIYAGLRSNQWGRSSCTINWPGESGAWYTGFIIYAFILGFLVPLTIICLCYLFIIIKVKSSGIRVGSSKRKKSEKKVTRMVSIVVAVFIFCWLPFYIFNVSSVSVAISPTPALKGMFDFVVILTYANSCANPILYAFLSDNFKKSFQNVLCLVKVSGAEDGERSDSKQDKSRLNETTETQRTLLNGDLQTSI

[12] = biological target: T1, Somatostatin receptor type 3; assay: Antagonist activity at human recombinant SST3 receptor expressed in CHO cells assessed as inhibition of SRIF14-induced cAMP accumulation; format: functional, cell-based
Procedure, shortened: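 cAMP-based functional assay with human recombinant sst3 receptors expressed in CHO cells; test agent's antagonism of SRIF-14 response measured, pKB derived; n = 6.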

T1 sequence (P32745 whole entry): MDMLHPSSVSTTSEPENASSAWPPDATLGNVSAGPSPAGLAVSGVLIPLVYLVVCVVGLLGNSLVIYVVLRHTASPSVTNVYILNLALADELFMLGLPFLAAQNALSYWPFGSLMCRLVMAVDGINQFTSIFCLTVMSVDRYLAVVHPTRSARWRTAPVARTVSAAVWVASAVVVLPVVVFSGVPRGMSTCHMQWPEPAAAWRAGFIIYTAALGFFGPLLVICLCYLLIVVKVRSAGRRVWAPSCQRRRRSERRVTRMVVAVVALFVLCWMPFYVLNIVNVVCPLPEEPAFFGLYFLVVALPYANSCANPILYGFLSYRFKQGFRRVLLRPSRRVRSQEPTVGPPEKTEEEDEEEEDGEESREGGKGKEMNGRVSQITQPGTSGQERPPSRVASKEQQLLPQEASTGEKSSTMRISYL

Structure (SMILES) | Kd [2] | Kd [3] | other results
Cc1nc2ccc(C[C@H](C)CN3C[C@@H]4CCCC[C@@H]4[C@H](C(=O)N4CCN(c5ccc(F)c(F)c5)CC4)C3)cn2n1 | – | – | Ratio [1]: 620
CC(Cc1ccc2c(c1)OCO2)CN1C[C@H]2CCCC[C@H]2[C@H](C(=O)N2CCN(c3ccc([N+](=O)[O-])cc3)CC2)C1 (mixture of isomers) | 1.12 µM | 6.17 µM | –
CC(Cc1ccc2c(c1)OCO2)CN1C[C@H]2CCCC[C@H]2[C@@H](C(=O)N2CCN(c3ccc([N+](=O)[O-])cc3)CC2)C1 (mixture of isomers) | 0.011 µM | 0.912 µM | Ratio [1]: 100
COC(=O)c1cc(CC(C)CN2C[C@H]3CCCC[C@H]3[C@@H](C(=O)N3CCN(c4ccc([N+](=O)[O-])cc4)CC3)C2)cc(C(=O)OC)c1 (mixture of isomers) | 0.107 µM | 2.34 µM | –
O=C(CCN(CCC1c2ccccc2-c2ccccc21)CC1CC1)N1CCN(c2ccc([N+](=O)[O-])cc2)CC1 | 0.302 µM | 0.0776 µM | –
COC(=O)c1cc(C[C@H](C)CN2C[C@@H]3CCCC[C@@H]3[C@H](C(=O)N3CCN(c4ccc([N+](=O)[O-])cc4)CC3)C2)cc(C(=O)OC)c1 | 0.00123 µM | 0.933 µM | Ratio [1]: 760
CC(Cc1ccc2c(c1)OCO2)CN1CCCC(C(=O)N2CCN(c3ccc([N+](=O)[O-])cc3)CC2)C1 (racemic) | 0.0851 µM | 0.102 µM | –
CC(Cc1ccc2c(c1)OCO2)CN1CC2CCCCC2C(C(=O)N2CCN(c3ccc(F)c(F)c3)CC2)C1 (centres undefined) | 0.0209 µM | – | –
CC(Cc1ccc2c(c1)OCO2)CN1CC2CCCCC2C(C(=O)N2CCN(c3cccc(F)c3)CC2)C1 (centres undefined) | 0.2 µM | – | –
Cc1nc2cc(C[C@H](C)CN3C[C@@H]4CCCC[C@@H]4[C@H](C(=O)N4CCN(c5ccc(F)c(F)c5)CC4)C3)ccc2o1 | 0.00339 µM | 1.38 µM | Kd [4]: 5.5 µM; Kd [5]: 1.1 µM; Kd [6]: 0.457 µM; Ratio [7]: > 150; Ratio [8]: > 150; Ratio [9]: 120; Kd [10]: 0.417 µM; Kd [11]: 0.229 µM
CC(Cc1ccc2c(c1)OCO2)CN1CC2CCCCC2C(C(=O)N2CCN(c3ccc(F)cc3)CC2)C1 (centres undefined) | 0.0575 µM | – | –
C[C@@H](Cc1ccc2nccnc2c1)CN1C[C@@H]2CCCC[C@@H]2[C@H](C(=O)N2CCN(c3ccc(F)c(F)c3)CC2)C1 | 0.0107 µM | 2.63 µM | –
C[C@@H](Cc1ccc2c(c1)OCO2)CN1C[C@@H]2CCCC[C@@H]2[C@H](C(=O)N2CCN(c3ccc(F)c(F)c3)CC2)C1 | 0.00851 µM | 0.912 µM | –
CC(Cc1ccc2c(c1)OCO2)CN1CC2CCCCC2C(C(=O)N2CCN(c3cccc(=O)n3C)CC2)C1 (centres undefined) | 2.4 µM | – | –
CC(Cc1ccc2c(c1)OCO2)CN1C[C@@H](C(=O)N2CCN(c3ccc([N+](=O)[O-])cc3)CC2)C[C@@H]2CCCC[C@@H]21 (mixture of isomers) | 1.23 µM | 2.45 µM | –
CCNc1ccc(C[C@H](C)CN2C[C@@H]3CCCC[C@@H]3[C@H](C(=O)N3CCN(c4ccc(F)c(F)c4)CC3)C2)cn1 | 0.0288 µM | 1.91 µM | –

Structure (SMILES) | Kd [2] | Kd [3] | other results
COC(=O)c1cc(CC(C)CN2CC3CCCCC3C(C(=O)N3CCN(c4ccc([N+](=O)[O-])cc4)CC3)C2)cc(C(=O)OC)c1 (racemic) | 0.00288 µM | 1 µM | –
COc1ccc(C[C@@H](C)CN2C[C@H]3CCCC[C@H]3[C@@H](C(=O)N3CCN(c4ccc(F)c(F)c4)CC3)C2)cn1 | 3.63 µM | 0.724 µM | Kd [4]: 38 µM; Kd [5]: 91.2 µM; Kd [6]: 0.813 µM; pKb [12]: 5.1; Kd [10]: 6.17 µM; Kd [11]: 20.9 µM
CCOc1ccc(C[C@H](C)CN2C[C@@H]3CCCC[C@@H]3[C@H](C(=O)N3CCN(c4ccc(F)c(F)c4)CC3)C2)cn1 | 0.0141 µM | 2.34 µM | –
COC(=O)c1cc(C[C@@H](C)CN2C[C@@H]3CCCC[C@@H]3[C@H](C(=O)N3CCN(c4ccc([N+](=O)[O-])cc4)CC3)C2)cc(C(=O)OC)c1 | 0.00224 µM | 0.437 µM | –
CC(Cc1ccc2c(c1)OCO2)CN1CC2CCCCC2C(C(=O)N2CCN(c3cccc4nccn34)CC2)C1 (centres undefined) | 1.26 µM | – | –
CC(Cc1ccc2c(c1)OCO2)CN1CC2CCCCC2C(C(=O)N2CCN(c3cccc4nncn34)CC2)C1 (centres undefined) | 2.69 µM | – | –
C[C@@H](Cc1ccc2ocnc2c1)CN1C[C@@H]2CCCC[C@@H]2[C@H](C(=O)N2CCN(c3ccc(F)c(F)c3)CC2)C1 | 0.011 µM | 1.62 µM | –
C[C@@H](Cc1ccc2nsnc2c1)CN1C[C@@H]2CCCC[C@@H]2[C@H](C(=O)N2CCN(c3ccc(F)c(F)c3)CC2)C1 | 0.00776 µM | 1.55 µM | Kd [4]: 3.55 µM; Kd [5]: 1.66 µM; Kd [6]: 1.17 µM; Ratio [7]: > 150; Ratio [8]: > 150; Ratio [9]: 130; Kd [10]: 1.02 µM; Kd [11]: 0.151 µM
CC(Cc1ccc2c(c1)OCO2)CN1C[C@H](C(=O)N2CCN(c3ccc([N+](=O)[O-])cc3)CC2)C[C@@H]2CCCC[C@@H]21 (mixture of isomers) | 0.162 µM | 0.49 µM | –
C[C@@H](Cc1ccc2ncnn2c1)CN1C[C@@H]2CCCC[C@@H]2[C@H](C(=O)N2CCN(c3ccc(F)c(F)c3)CC2)C1 | 0.0347 µM | 9.12 µM | –
COC(=O)c1cc(CC(C)CN2C[C@@H]3CCCC[C@@H]3[C@H](C(=O)N3CCN(c4ccc([N+](=O)[O-])cc4)CC3)C2)cc(C(=O)OC)c1 (mixture of isomers) | 0.00135 µM | 0.398 µM | –
O=C(C1CCCN(CCC2c3ccccc3-c3ccccc32)C1)N1CCN(c2ccc([N+](=O)[O-])cc2)CC1 (racemic) | 0.117 µM | 0.12 µM | –
CN(CCC(=O)N1CCN(c2ccc([N+](=O)[O-])cc2)CC1)CCC1c2ccccc2-c2ccccc21 | 1.05 µM | 0.00759 µM | –
Cc1cn2cc(C[C@H](C)CN3C[C@@H]4CCCC[C@@H]4[C@H](C(=O)N4CCN(c5ccc(F)c(F)c5)CC4)C3)ccc2n1 | 0.107 µM | 0.0398 µM | Ratio [1]: 0.4
CC(Cc1ccc2c(c1)OCO2)CN1C[C@@H](C(=O)N2CCN(c3ccc([N+](=O)[O-])cc3)CC2)C[C@@H]2CCCC[C@H]21 (mixture of isomers) | 0.155 µM | 0.537 µM | –

Second part, led by results:

Kd [2] | Kd [3] | Structure (SMILES) | other results
0.407 µM | – | CC(Cc1ccc2c(c1)OCO2)CN1CC2CCCCC2C(C(=O)N2CCN(c3cccc(Cl)n3)CC2)C1 (centres undefined) | –
0.331 µM | – | CC(Cc1ccc2c(c1)OCO2)CN1CC2CCCCC2C(C(=O)N2CCN(c3ccccn3)CC2)C1 (centres undefined) | –
0.741 µM | – | CC(Cc1ccc2c(c1)OCO2)CN1CC2CCCCC2C(C(=O)N2CCN(c3cccc(C(F)(F)F)n3)CC2)C1 (centres undefined) | –
0.0195 µM | – | CC(Cc1ccc2c(c1)OCO2)CN1CC2CCCCC2C(C(=O)N2CCN(c3ccc4nonc4n3)CC2)C1 (centres undefined) | –
0.107 µM | – | CC(Cc1ccc2c(c1)OCO2)CN1CC2CCCCC2C(C(=O)N2CCN(c3ccc4nccnc4n3)CC2)C1 (centres undefined) | –
1.35 µM | – | CC(Cc1ccc2c(c1)OCO2)CN1CC2CCCCC2C(C(=O)N2CCN(c3cccc4nccnc34)CC2)C1 (centres undefined) | –
0.02 µM | – | CC(Cc1ccc2c(c1)OCO2)CN1CC2CCCCC2C(C(=O)N2CCN(c3ccc4nonc4c3)CC2)C1 (centres undefined) | –
0.24 µM | – | CC(Cc1ccc2c(c1)OCO2)CN1CC2CCCCC2C(C(=O)N2CCN(c3ccc4nccn4n3)CC2)C1 (centres undefined) | –
0.0912 µM | – | CC(Cc1ccc2c(c1)OCO2)CN1CC2CCCCC2C(C(=O)N2CCN(c3ccc(Cl)cn3)CC2)C1 (centres undefined) | –
0.0955 µM | – | CC(Cc1ccc2c(c1)OCO2)CN1CC2CCCCC2C(C(=O)N2CCN(c3ccc4nsnc4n3)CC2)C1 (centres undefined) | –
0.0794 µM | – | CC(Cc1ccc2c(c1)OCO2)CN1CC2CCCCC2C(C(=O)N2CCN(c3ccc(C#N)cn3)CC2)C1 (centres undefined) | –
0.0912 µM | – | CC(Cc1ccc2c(c1)OCO2)CN1CC2CCCCC2C(C(=O)N2CCN(c3cccc4nonc34)CC2)C1 (centres undefined) | –
0.191 µM | – | CC(Cc1ccc2c(c1)OCO2)CN1CC2CCCCC2C(C(=O)N2CCN(c3cccc4nsnc34)CC2)C1 (centres undefined) | –
1.58 µM | – | CC(Cc1ccc2c(c1)OCO2)CN1CC2CCCCC2C(C(=O)N2CCN(c3cc4nccnc4cn3)CC2)C1 (centres undefined) | –
